This note sets out measurements from PubChem BioAssay.

Test [1] is described as follows: reducers of endogenous Her2 protein level, primary screen, SKBR3 breast tumor cells, AlphaScreen, ATP viability (AID 461;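 active means Her2 level under about 52% in both replicate screens, with viability over 70% of control, limit read from the data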;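 on Her2 level: lower value means less Her2 protein in the cells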;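 on viability: percent of carrier control wells set as 100% viability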). The note with it: 18-24 h, measured here: SKBR3 viability, ATP luminescence, at 10 µM.
The target in test [2] is Receptor tyrosine-protein kinase erbB-2 (Homo sapiens) (UniProt P04626). Described as above. As to conditions: 18-24 h, at 10 µM, stronger effect = lower value.
The nature of test [3]: SK-BR-3 cell growth inhibitors, pilot screen, 24 h, human (AID 572;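 active means viability at or below 10% of carrier control in both of two separate runs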;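 further: compound exposure lasted between 18 and 24 h rather than exactly 24 h; 100% = carrier-treated control wells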). As to conditions: SK-BR-3 viability, CellTiter-Glo luminescence, at 10 µM, stronger effect = lower value.
Test [4] can be described thus: HUVEC growth inhibition – cell-based, human, primary screen (AID 575;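 active means viability at or below 30% in both replicate assays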;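 further: 100% = median of untreated cell wells with 0.1% DMSO on each plate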). As to conditions: HUVEC proliferation, CellTiter-Glo luminescence, 72 h; at 10 µM; stronger effect = lower value. The method, boiled down: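 Test system: primary human umbilical vein endothelial cells; medium: endothelial basal medium with 2% FBS plus growth supplements; dosing: 10 µM compound only; times: 72 h treatment at 37 °C; signal: CTG luminescence; read-out: % viability relative to median vehicle-well signal on each plate; control set: vehicle and MePR control wells; plate: 384-well, collagen-coated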
In general terms: Cellular ATP, detected with luciferase, serves as a proxy for viable cell number.

Test [5] can be described thus: growth inhibitors of H69AR lung tumor, primary screen, human, duplicate replicates (AID 580;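 active means viability at or under a set limit in both replicates, limit being median viability minus 3 SD, cut at about 48% in these data, passing the limit was not always enough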;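 further: 100% = mean luminescence of untreated wells and 0% = no signal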). As to conditions: H69AR lung tumor cells viability, ATP luminescence, 72 h; at 10 µM; stronger effect = lower value.
A short description of test [6]: reversal of MRP1-mediated doxorubicin resistance, pilot screen, H69AR cells, doxorubicin co-treatment (AID 601). As to conditions: CellTiter-Glo, 72 h, at 10 µM; for differential viability (reversal): stronger effect = higher value.
Test [7] in a line: 384-well plate pilot, post-Golgi transport modulator project, inhibition of yeast transport mutant growth (AID 636; in the data active means inhibition above about 31%). As to conditions: absorbance 615 nm, about 18 h, stronger effect = higher value.
A short description of test [8]: growth suppression of yeast trafficking mutant, preliminary HTS, modulators of trafficking downstream of Golgi apparatus project, 1536-format plate, OD 615 nm (AID 637; in the data active means inhibition above about 30%). As to conditions: yeast transport mutant growth, absorbance 615 nm, 18 h; stronger effect = higher value.
Where [9] appears, read: H69AR cells + 2 uM doxorubicin, measured here: viability with 2 uM doxorubicin, stronger effect = lower value.
[10] abbreviates: H69AR cells, compound alone cytotoxicity.

Active and inactive are the calls of the source.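 How the source made its calls, unless noted: active means viability loss from added drug above about 55%, and viability with drug at most 40%, in both replicates (limit read from the data, passing the limit was not always enough); inconclusive means both conditions met in only one replicate; inactive means neither replicate meets both conditions.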

Sequence of Receptor tyrosine-protein kinase erbB-2 (Homo sapiens) (P04626 whole entry, looked up): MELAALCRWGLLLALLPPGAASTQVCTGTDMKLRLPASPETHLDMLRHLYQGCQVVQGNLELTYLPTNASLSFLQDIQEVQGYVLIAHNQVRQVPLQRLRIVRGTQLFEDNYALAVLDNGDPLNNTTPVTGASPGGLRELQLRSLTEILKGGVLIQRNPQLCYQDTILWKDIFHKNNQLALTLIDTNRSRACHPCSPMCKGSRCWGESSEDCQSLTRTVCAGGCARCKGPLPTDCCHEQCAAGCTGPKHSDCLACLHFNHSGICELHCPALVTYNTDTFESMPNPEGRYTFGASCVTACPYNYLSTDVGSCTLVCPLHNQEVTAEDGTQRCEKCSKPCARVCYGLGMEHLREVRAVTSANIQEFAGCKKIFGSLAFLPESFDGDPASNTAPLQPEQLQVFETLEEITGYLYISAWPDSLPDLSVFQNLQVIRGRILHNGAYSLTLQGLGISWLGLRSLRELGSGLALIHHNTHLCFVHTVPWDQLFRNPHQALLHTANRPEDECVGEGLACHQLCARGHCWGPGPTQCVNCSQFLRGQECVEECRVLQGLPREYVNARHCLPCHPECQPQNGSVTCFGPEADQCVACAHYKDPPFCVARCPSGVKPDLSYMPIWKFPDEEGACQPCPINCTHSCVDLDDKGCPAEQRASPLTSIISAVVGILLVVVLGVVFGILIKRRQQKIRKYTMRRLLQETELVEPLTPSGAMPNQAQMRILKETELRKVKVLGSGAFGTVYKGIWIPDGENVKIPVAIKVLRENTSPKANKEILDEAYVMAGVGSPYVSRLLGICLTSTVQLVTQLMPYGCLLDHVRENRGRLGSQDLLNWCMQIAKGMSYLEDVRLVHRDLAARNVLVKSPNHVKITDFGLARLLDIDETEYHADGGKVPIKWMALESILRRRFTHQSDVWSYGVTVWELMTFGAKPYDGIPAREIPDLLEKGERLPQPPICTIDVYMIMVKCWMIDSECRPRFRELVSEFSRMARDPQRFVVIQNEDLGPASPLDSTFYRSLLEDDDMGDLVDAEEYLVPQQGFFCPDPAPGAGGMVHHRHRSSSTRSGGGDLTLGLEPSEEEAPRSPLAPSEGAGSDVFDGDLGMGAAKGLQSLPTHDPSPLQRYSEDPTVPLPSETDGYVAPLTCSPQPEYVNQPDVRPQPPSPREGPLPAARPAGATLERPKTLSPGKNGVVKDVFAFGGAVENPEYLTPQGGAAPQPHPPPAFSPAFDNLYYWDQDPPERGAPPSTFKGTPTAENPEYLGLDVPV

Regarding `CCCOc1ccc(/C(O)=C2/C(=O)C(=O)N(CCCOC)C2c2ccncc2)cc1` (stereo not given), the viability in test [1] is 98%; in test [3], 98% (inactive); in test [4] it was 110% (inactive); in test [5] it was 94.5% (inactive); in test [6] (setting [9]) it was 86.7%; in test [6] (setting [10]), 94.5%. Moreover, the Her2 level in test [2] is 84% (inactive). Besides, the differential viability (reversal) in test [6] (H69AR cells + 2 uM doxorubicin) is 7.81% (inactive). The inhibition in test [7] was -9.46% (inactive); in test [8], 3.67% (inactive).

As to `CNC(=O)CSc1nnc(-c2ccc(S(=O)(=O)N3CCCC3)cc2)n1-c1cccc(C)c1C`, the viability is 79.5% in test [1]; 79.5% (inactive) in test [3]; 86.4% (inactive) in test [4]; 88.9% (inactive) in test [5]; 77.2% in test [6] (setting [9]); 88.9% in test [6] (setting [10]). Also, the Her2 level in test [2] was 78.5% (inactive). Moreover, the differential viability (reversal) in test [6] (H69AR cells + 2 uM doxorubicin) is 11.7% (inactive). Besides, the inhibition was -4.86% (inactive) in test [7] and -1.15% (inactive) in test [8].

As to `O=C(Cn1ncc2c(=O)oc3ccccc3c21)NCC1CCCO1` (stereo not given), the viability was 104% in test [1]; 104% (inactive) in test [3]; 108% (inactive) in test [4]; 94.8% (inactive) in test [5]; 102% in test [6] (setting [9]); 94.8% in test [6] (setting [10]). For the same molecule, the Her2 level in test [2] was 102% (inactive). For the same molecule, the differential viability (reversal) in test [6] (H69AR cells + 2 uM doxorubicin) is -7.15% (inactive). The inhibition in test [7] is -3.59% (inactive); in test [8], -1.17% (inactive).

Consider `CS(=O)(=O)N1CCN(c2ccccc2NC(=O)c2cccs2)CC1`, for which the viability in test [1] was 99.5%; in test [3], 99.5% (inactive); in test [4], 108% (inactive); in test [5], 91.3% (inactive); in test [6] (setting [9]) it was 96.3%; in test [6] (setting [10]) it was 91.3%. In addition, the Her2 level in test [2] is 100% (inactive). The differential viability (reversal) in test [6] (H69AR cells + 2 uM doxorubicin) is -5% (inactive). Besides, the inhibition was -1.17% (inactive) in test [7] and 1% (inactive) in test [8].

For the molecule `O=C(CCc1ccccc1)Nc1ccncc1`, the viability was 110% in test [1]; 110% (inactive) in test [3]; 103% (inactive) in test [4]; 97.8% (inactive) in test [5]; 92.6% in test [6] (setting [9]); 97.8% in test [6] (setting [10]). For the same molecule, in test [2], the Her2 level is 119% (inactive). Also, the differential viability (reversal) in test [6] (H69AR cells + 2 uM doxorubicin) is 5.17% (inactive). Further, the inhibition in test [7] is 0.65% (inactive); in test [8], -5.33% (inactive).

On to `CCOC(=O)c1c(C)[nH]c(C(=O)CSc2nc3ccccc3o2)c1C`, for which the viability is 85.5% in test [1]; 85.5% (inactive) in test [3]; 88.6% (inactive) in test [4]; 73.3% (inactive) in test [5]; 92.2% in test [6] (setting [9]); 73.3% in test [6] (setting [10]). For the same molecule, in test [2], the Her2 level was 85% (inactive). The differential viability (reversal) in test [6] (H69AR cells + 2 uM doxorubicin) is -18.9% (inactive). Also, the inhibition is -1.15% (inactive) in test [7] and -5.17% (inactive) in test [8].

In the case of `CC(C)CCn1c(N)c(S(=O)(=O)c2cccs2)c2nc3ccccc3nc21`, the viability in test [1] was 171%; in test [3] it was 171% (inactive); in test [4] it was 49.8% (inactive); in test [5], 42.9% (active); in test [6] (setting [9]) it was 57.7%; in test [6] (setting [10]), 42.9%. For the same molecule, the Her2 level in test [2] is 43% (active). In test [6] (H69AR cells + 2 uM doxorubicin), the differential viability (reversal) is -14.9% (inactive). For the same molecule, the inhibition in test [7] was -3.95% (inactive); in test [8], -3.17% (inactive).

On to `CC(=O)Nc1ccc(S(=O)(=O)n2nc(C)cc2C)cc1`, for which the viability in test [1] was 105%; in test [3], 105% (inactive); in test [4] it was 111% (inactive); in test [5] it was 105% (inactive); in test [6] (setting [9]), 98.9%; in test [6] (setting [10]) it was 105%. In addition, in test [2], the Her2 level was 106% (inactive). The differential viability (reversal) in test [6] (H69AR cells + 2 uM doxorubicin) is 5.88% (inactive). For the same molecule, the inhibition in test [7] is -6.45% (inactive); in test [8], 10.3% (inactive).

Consider `CN(C#N)c1nc(N2CCOCC2)nc(N2CCOCC2)n1`, for which the viability in test [1] is 111%; in test [3], 111% (inactive); in test [4], 81.7% (inactive); in test [5], 92.8% (inactive); in test [6] (setting [9]), 89.5%; in test [6] (setting [10]), 92.8%. Also, in test [2], the Her2 level was 120% (inactive). In addition, the differential viability (reversal) in test [6] (H69AR cells + 2 uM doxorubicin) is 3.22% (inactive). Moreover, the inhibition in test [7] is -1.22% (inactive); in test [8] it was 6.35% (inactive).

In the case of `O=C(CCCN1C(=O)c2ccccc2C1=O)Oc1ccc(F)cc1`, the viability is 98% in test [1]; 98% (inactive) in test [3]; 98.2% (inactive) in test [4]; 94.8% (inactive) in test [5]; 85.2% in test [6] (setting [9]); 94.8% in test [6] (setting [10]). Besides, in test [2], the Her2 level was 98% (inactive). In addition, the differential viability (reversal) in test [6] (H69AR cells + 2 uM doxorubicin) was 9.54% (inactive). Besides, the inhibition was -5.47% (inactive) in test [7] and 1.29% (inactive) in test [8].

`CCc1nc(NCCCN2CCOCC2)c2oc3ccccc3c2n1`: the viability in test [1] was 88%; in test [3] it was 88% (inactive); in test [4], 80.3% (inactive); in test [5] it was 89.1% (inactive); in test [6] (setting [9]), 88.2%; in test [6] (setting [10]), 89.1%. For the same molecule, the Her2 level in test [2] was 95% (inactive). For the same molecule, the differential viability (reversal) in test [6] (H69AR cells + 2 uM doxorubicin) is 0.87% (inactive). The inhibition is -0.13% (inactive) in test [7] and 0.81% (inactive) in test [8].

With `O=C(NCc1ccccn1)C(C(=O)c1ccc(F)cc1)n1ccccc1=O` (stereo not given), the viability is 86.5% in test [1]; 86.5% (inactive) in test [3]; 97.9% (inactive) in test [4]; 96.4% (inactive) in test [5]; 100% in test [6] (setting [9]); 96.4% in test [6] (setting [10]). Moreover, the Her2 level in test [2] was 95.5% (inactive). In test [6] (H69AR cells + 2 uM doxorubicin), the differential viability (reversal) was -3.97% (inactive). In addition, the values for the inhibition in test [7] and in test [8] were -4.05% (inactive) and 4.1% (inactive), respectively.

`CCOc1ccc2[nH]c(=O)c(C(c3nnnn3Cc3ccco3)N3CCC(C)CC3)cc2c1` (stereo not given): the viability in test [1] was 80.5%; in test [3], 80.5% (inactive); in test [4], 82.3% (inactive); in test [5], 85.7% (inactive); in test [6] (setting [9]), 87.7%; in test [6] (setting [10]) it was 85.7%. Also, the Her2 level in test [2] is 81.5% (inactive). For the same molecule, in test [6] (H69AR cells + 2 uM doxorubicin), the differential viability (reversal) is -1.93% (inactive). Further, the inhibition in test [7] was -5.34% (inactive); in test [8] it was 3.02% (inactive).

For the molecule `COc1cccc(-c2noc(C3CCCN(C(=O)Cc4ccccc4)C3)n2)c1` (stereo not given), the viability in test [1] is 95%; in test [3], 95% (inactive); in test [4] it was 104% (inactive); in test [5] it was 85% (inactive); in test [6] (setting [9]) it was 87.3%; in test [6] (setting [10]) it was 85%. Also, the Her2 level in test [2] is 94% (inactive). Further, the differential viability (reversal) in test [6] (H69AR cells + 2 uM doxorubicin) is -2.34% (inactive). For the same molecule, the inhibition was -0.65% (inactive) in test [7] and -3.97% (inactive) in test [8].

The term viability denotes a read-out of living cells in per cent, often relative to untreated cells. The term inhibition denotes the drop in the measured response relative to a control, in per cent.
